Measurements from ChEMBL document CHEMBL4765371, “Synthesis and evaluation of Na/K-ATP-ase inhibiting and cytotoxic in vitro activities of oleandrigenin and its selected 17β-(butenolidyl)- and 17β-(3-furyl)- analogues” (Eur J Med Chem, 2020).
Activity calls are given as the source filed them. The calls are words filed in the database; no cut-off is given here.

The compounds below were run on CCRF-CEM (assay: Cytotoxicity against human CEM cells assessed as reduction in cell viability incubated for 72 hrs by resazurin assay). Conditions: not given.
Type: functional, cell-based
In short: (§1)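 Cells (CEM, HeLa, MCF7, BJ fibroblasts) exposed to compounds for 72 h, viability read by resazurin staining. Values are means ± SD from at least three independent experiments run in triplicate.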
With `CC(=O)O[C@H]1C[C@]2(O)[C@@H]3CC[C@@H]4C[C@@H](O[Si](C)(C)C(C)(C)C)CC[C@]4(C)[C@H]3CC[C@]2(C)[C@H]1c1ccoc1` the IC50 was greater than 50 µM. For `CC(C)(C)[Si](C)(C)O[C@H]1CC[C@@]2(C)[C@H](CC[C@@H]3[C@@H]2CC[C@]2(C)[C@@H](c4ccoc4)[C@@H](O)[C@H]4O[C@]342)C1`, the IC50 was 34.7 µM. For `CC(=O)O[C@H]1CC[C@@]2(C)[C@H](CC[C@@H]3[C@@H]2CC[C@]2(C)[C@@H](C4=CC(=O)OC4)[C@@H](OC(C)=O)C[C@]32O)C1` [GITOXIGENIN DIACETATE], the IC50 was 0.4 µM.

The compounds below were run on MCF7 (assay: Cytotoxicity against human MCF7 cells assessed as reduction in cell viability incubated for 72 hrs by resazurin assay). Conditions: MCF7, 72 h.
Type: functional, cell-based
In short: as §1
Compound `CC(=O)O[C@H]1C[C@]2(O)[C@@H]3CC[C@@H]4C[C@@H](O[Si](C)(C)C(C)(C)C)CC[C@]4(C)[C@H]3CC[C@]2(C)[C@H]1c1ccoc1` has an IC50 greater than 50 µM. Work on `CC(C)(C)[Si](C)(C)O[C@H]1CC[C@@]2(C)[C@H](CC[C@@H]3[C@@H]2CC[C@]2(C)[C@@H](c4ccoc4)[C@@H](O)[C@H]4O[C@]342)C1` yielded an IC50 of 14 µM. `CC(=O)O[C@H]1CC[C@@]2(C)[C@H](CC[C@@H]3[C@@H]2CC[C@]2(C)[C@@H](C4=CC(=O)OC4)[C@@H](OC(C)=O)C[C@]32O)C1` [GITOXIGENIN DIACETATE] showed an IC50 of 1.7 µM.

Each compound was assayed on HeLa (assay: Cytotoxicity against human HeLa cells assessed as reduction in cell viability incubated for 72 hrs by resazurin assay). Conditions: not given.
Type: functional, cell-based
In short: as §1
`CC(=O)O[C@H]1C[C@]2(O)[C@@H]3CC[C@@H]4C[C@@H](O[Si](C)(C)C(C)(C)C)CC[C@]4(C)[C@H]3CC[C@]2(C)[C@H]1c1ccoc1` showed an IC50 greater than 50 µM. `CC(C)(C)[Si](C)(C)O[C@H]1CC[C@@]2(C)[C@H](CC[C@@H]3[C@@H]2CC[C@]2(C)[C@@H](c4ccoc4)[C@@H](O)[C@H]4O[C@]342)C1` was tested, and the IC50 was 32.3 µM. `CC(=O)O[C@H]1CC[C@@]2(C)[C@H](CC[C@@H]3[C@@H]2CC[C@]2(C)[C@@H](C4=CC(=O)OC4)[C@@H](OC(C)=O)C[C@]32O)C1` [GITOXIGENIN DIACETATE] showed an IC50 of 1.1 µM.

These compounds were tested on BJ (assay: Cytotoxicity against human BJ cells assessed as reduction in cell viability incubated for 72 hrs by resazurin assay). Conditions: not given.
Type: cell-based
In short: as §1
`CC(=O)O[C@H]1C[C@]2(O)[C@@H]3CC[C@@H]4C[C@@H](O[Si](C)(C)C(C)(C)C)CC[C@]4(C)[C@H]3CC[C@]2(C)[C@H]1c1ccoc1` gave an IC50 greater than 50 µM. In the case of `CC(C)(C)[Si](C)(C)O[C@H]1CC[C@@]2(C)[C@H](CC[C@@H]3[C@@H]2CC[C@]2(C)[C@@H](c4ccoc4)[C@@H](O)[C@H]4O[C@]342)C1`, the IC50 is reported as 16.3 µM. `CC(=O)O[C@H]1CC[C@@]2(C)[C@H](CC[C@@H]3[C@@H]2CC[C@]2(C)[C@@H](C4=CC(=O)OC4)[C@@H](OC(C)=O)C[C@]32O)C1` [GITOXIGENIN DIACETATE] was tested, and the IC50 was 0.2 µM.

Species: Sus scrofa
Assay: Inhibition of porcine kidney Na+/K+ ATPase at 50 uM assessed as enzyme residual activity using ATP as substrate incubated for 2 mins followed by substrate addition and measured after 6 mins (reference value: 100 +/-3.16%)
Type: tissue-based
Conditions: time 8.0 min
`CC(=O)O[C@H]1C[C@]2(O)[C@@H]3CC[C@@H]4C[C@@H](O[Si](C)(C)C(C)(C)C)CC[C@]4(C)[C@H]3CC[C@]2(C)[C@H]1c1ccoc1` showed an Activity of 69.1%. Work on `CC(C)(C)[Si](C)(C)O[C@H]1CC[C@@]2(C)[C@H](CC[C@@H]3[C@@H]2CC[C@]2(C)[C@@H](c4ccoc4)[C@@H](O)[C@H]4O[C@]342)C1` yielded an Activity of 74.4%. With `CC(=O)O[C@H]1CC[C@@]2(C)[C@H](CC[C@@H]3[C@@H]2CC[C@]2(C)[C@@H](C4=CC(=O)OC4)[C@@H](OC(C)=O)C[C@]32O)C1` [GITOXIGENIN DIACETATE] the Activity was 101%.

The compounds below were run on HeLa (assay: Induction of cell cycle arrest in human HeLa cells assessed as decrease in accumulation of cells at G0/G1 phase at 1 to 10 uM incubated for 24 hrs by PI staining based flow cytometry analysis relative to control). Conditions: dose 1-10 µM.
Type: functional
Parameters: scale not given: the % may be the effect or the level left
In short: (§2)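 HeLa cells treated 24 h at 1 or 10 µM, then harvested, fixed and stained with propidium iodide. DNA content measured by flow cytometry and cells assigned to subG1 (apoptotic), G0/G1, S and G2/M. Compared with untreated and DMSO-only controls. Means of three independent experiments in triplicate; one-way ANOVA, p < 0.05.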
`CC(=O)O[C@H]1CC[C@@]2(C)[C@H](CC[C@@H]3[C@@H]2CC[C@]2(C)[C@@H](C4=CC(=O)OC4)[C@@H](OC(C)=O)C[C@]32O)C1` [GITOXIGENIN DIACETATE] was tested, and the Activity was 4.4%.

The compounds below were run on HeLa (assay: Induction of cell cycle arrest in human HeLa cells assessed as increase in accumulation at subG1 phase at 1 to 10 uM incubated for 24 hrs by PI staining based flow cytometry analysis relative to control). Conditions: dose 1-10 µM.
Type: functional
In short: as §2
In the case of `CC(=O)O[C@H]1CC[C@@]2(C)[C@H](CC[C@@H]3[C@@H]2CC[C@]2(C)[C@@H](C4=CC(=O)OC4)[C@@H](OC(C)=O)C[C@]32O)C1` [GITOXIGENIN DIACETATE], the “fold change (FC)” value is reported as 2.

These compounds were tested on HeLa (assay: Induction of cell cycle arrest in human HeLa cells assessed as increase in accumulation at G2/M phase at 1 uM incubated for 24 hrs by PI staining based flow cytometry analysis relative to control). Conditions: not given.
Type: functional
In short: as §2
With `CC(=O)O[C@H]1CC[C@@]2(C)[C@H](CC[C@@H]3[C@@H]2CC[C@]2(C)[C@@H](C4=CC(=O)OC4)[C@@H](OC(C)=O)C[C@]32O)C1` [GITOXIGENIN DIACETATE] the Activity was 13.1%.

The compounds below were run on HeLa (assay: Induction of cell cycle arrest in human HeLa cells assessed as increase in accumulation at G2/M phase at 10 uM incubated for 24 hrs by PI staining based flow cytometry analysis relative to control). Conditions: not given.
Type: functional
In short: as §2
In the case of `CC(=O)O[C@H]1CC[C@@]2(C)[C@H](CC[C@@H]3[C@@H]2CC[C@]2(C)[C@@H](C4=CC(=O)OC4)[C@@H](OC(C)=O)C[C@]32O)C1` [GITOXIGENIN DIACETATE], the Activity is reported as 11.9%.

The compounds below were run on HeLa (assay: Induction of apoptosis in human HeLa cells assessed as fold increase in caspase 3/7 activity at 1 to 10 uM incubated for 24 hrs by fluorescence based assay relative to control). Conditions: dose 1-10 µM.
Type: functional
`CC(=O)O[C@H]1CC[C@@]2(C)[C@H](CC[C@@H]3[C@@H]2CC[C@]2(C)[C@@H](C4=CC(=O)OC4)[C@@H](OC(C)=O)C[C@]32O)C1` [GITOXIGENIN DIACETATE] was tested, and the “fold change (FC)” value was 2.

Each compound was assayed on HeLa (assay: Induction of apoptosis in human HeLa cells assessed as increase in PARP-1 cleavage at 10 uM incubated for 24 hrs by Western blotting analysis). Conditions: not given.
Type: functional, cell-based
In short: (§3)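 HeLa cells treated 24 h at 1 and 10 µM. Lysates resolved by SDS-PAGE and immunoblotted for PARP-1, caspase-7 zymogen and fragment, Mcl-1, Bcl-2, p53, phospho-Rb, total Rb, phospho-Src (Tyr416) and total Src. β-actin used as loading control. Compared with untreated controls; three repeats.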
For `CC(=O)O[C@H]1CC[C@@]2(C)[C@H](CC[C@@H]3[C@@H]2CC[C@]2(C)[C@@H](C4=CC(=O)OC4)[C@@H](OC(C)=O)C[C@]32O)C1` [GITOXIGENIN DIACETATE], the Activity was “Active”.

Each compound was assayed on HeLa (assay: Induction of apoptosis in human HeLa cells assessed as increase in caspase 7 fragmentation at 1 to 10 uM incubated for 24 hrs by Western blotting analysis). Conditions: dose 1-10 µM.
Type: functional, cell-based
In short: as §3
`CC(=O)O[C@H]1CC[C@@]2(C)[C@H](CC[C@@H]3[C@@H]2CC[C@]2(C)[C@@H](C4=CC(=O)OC4)[C@@H](OC(C)=O)C[C@]32O)C1` [GITOXIGENIN DIACETATE] was tested, and the Activity was “Active”.

The compounds below were run on HeLa (assay: Induction of apoptosis in human HeLa cells assessed as downregulation of Bcl2 protein expression at 1 uM incubated for 24 hrs by Western blotting analysis). Conditions: not given.
Type: functional, cell-based
In short: as §3
For `CC(=O)O[C@H]1CC[C@@]2(C)[C@H](CC[C@@H]3[C@@H]2CC[C@]2(C)[C@@H](C4=CC(=O)OC4)[C@@H](OC(C)=O)C[C@]32O)C1` [GITOXIGENIN DIACETATE], the Activity was “Active”.

What follows are compounds tested on HeLa (assay: Induction of apoptosis in human HeLa cells assessed as downregulation of Mcl1 protein expression at 1 to 10 uM incubated for 24 hrs by Western blotting analysis). Conditions: dose 1-10 µM.
Type: functional, cell-based
In short: as §3
`CC(=O)O[C@H]1CC[C@@]2(C)[C@H](CC[C@@H]3[C@@H]2CC[C@]2(C)[C@@H](C4=CC(=O)OC4)[C@@H](OC(C)=O)C[C@]32O)C1` [GITOXIGENIN DIACETATE] was tested, and the Activity was “Active”.

The compounds below were run on HeLa (assay: Induction of apoptosis in human HeLa cells assessed as reduction in Rb phosphorylation at 1 to 10 uM incubated for 24 hrs by Western blotting analysis). Conditions: dose 1-10 µM.
Type: functional, cell-based
In short: as §3
For `CC(=O)O[C@H]1CC[C@@]2(C)[C@H](CC[C@@H]3[C@@H]2CC[C@]2(C)[C@@H](C4=CC(=O)OC4)[C@@H](OC(C)=O)C[C@]32O)C1` [GITOXIGENIN DIACETATE], the Activity was “Active”.

Each compound was assayed on HeLa (assay: Induction of apoptosis in human HeLa cells assessed as reduction in Rb level at 1 to 10 uM incubated for 24 hrs by Western blotting analysis). Conditions: dose 1-10 µM.
Type: functional, cell-based
In short: as §3
`CC(=O)O[C@H]1CC[C@@]2(C)[C@H](CC[C@@H]3[C@@H]2CC[C@]2(C)[C@@H](C4=CC(=O)OC4)[C@@H](OC(C)=O)C[C@]32O)C1` [GITOXIGENIN DIACETATE] was tested, and the Activity was “Active”.

The compounds below were run on HeLa (assay: Downregulation of p53 protein expression in human HeLa cells at 1 to 10 uM incubated for 24 hrs by Western blotting analysis). Conditions: dose 1-10 µM.
Type: functional, cell-based
In short: as §3
With `CC(=O)O[C@H]1CC[C@@]2(C)[C@H](CC[C@@H]3[C@@H]2CC[C@]2(C)[C@@H](C4=CC(=O)OC4)[C@@H](OC(C)=O)C[C@]32O)C1` [GITOXIGENIN DIACETATE] the inhibition was “Active”.

Each compound was assayed on HeLa (assay: Induction of cell cycle arrest in human HeLa cells assessed as increase in accumulation at S phase at 1 to 10 uM incubated for 24 hrs by PI staining based flow cytometry analysis). Conditions: dose 1-10 µM.
Type: functional
In short: as §2
For `CC(=O)O[C@H]1CC[C@@]2(C)[C@H](CC[C@@H]3[C@@H]2CC[C@]2(C)[C@@H](C4=CC(=O)OC4)[C@@H](OC(C)=O)C[C@]32O)C1` [GITOXIGENIN DIACETATE], the Activity was “Active”.

The compounds below were run on HeLa (assay: Effect on Src kinase protein expression in human HeLa cells at 1 uM incubated for 24 hrs by western blot analysis). Conditions: not given.
Type: functional, cell-based
In short: as §3
`CC(=O)O[C@H]1CC[C@@]2(C)[C@H](CC[C@@H]3[C@@H]2CC[C@]2(C)[C@@H](C4=CC(=O)OC4)[C@@H](OC(C)=O)C[C@]32O)C1` [GITOXIGENIN DIACETATE] was tested, and the Activity was “inactive”.

Each compound was assayed on HeLa (assay: Downregulation of Src kinase activity in human HeLa cells assessed as decrease in Src kinase phosphorylation at Tyr416 residue at 1 uM incubated for 24 hrs by Western blotting analysis). Conditions: not given.
`CC(=O)O[C@H]1CC[C@@]2(C)[C@H](CC[C@@H]3[C@@H]2CC[C@]2(C)[C@@H](C4=CC(=O)OC4)[C@@H](OC(C)=O)C[C@]32O)C1` [GITOXIGENIN DIACETATE] was tested, and the inhibition was “Active”.
